# From PubChem BioAssay
# Tb hexokinase: Trypanosoma brucei hexokinase 1 inhibitors, primary screen, biochemical, G6PDH-coupled NADH absorbance, MLSCN library; AID 1430, 2008; hexokinase 1 [Trypanosoma brucei]; hit rate 0.11% among 220,000; inhibition, % at 10 µM; recombinant TbHK1, G6PDH-coupled NADH A340;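 active = inhibition of 50% or more in the single-dose primary screen; inactive = inhibition below 50%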
# Runt-CBFb FRET: inhibitors of RUNX1 Runt–CBFb binding, primary screen, biochemical, FRET, Cerulean-Runt, Venus-CBFb, uHTS. Runt-related transcription factor 1 (Homo sapiens) + Core-binding factor subunit beta …. Cerulean-Runt/Venus-CBFb FRET ratio 530/480, 1 h. inhibition, % at 20 µM. hit rate 0.46% among 220,000;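 active = inhibition over about 50% at 20 µM in the single-dose screen, limit read from the data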;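 also: 0% = DMSO wells and 100% = excess unlabeled CBFb competitor control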
#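 Assay system: Cerulean-Runt domain fusion protein, energy donor; Signal: fluorescence energy transfer, 422 nm excitation, 530/480 nm emission; Timing: 1 h compound exposure, room temperature; Control set: unlabeled CBFb; Medium: Tris buffer pH 7.5 with salts and BSA; Compound: single test concentration of 20 µM, 1% DMSO final; Probe or stimulus: Venus-CBFb 100 nM.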
# Hck-Nef inh: inhibitors of Nef-activated human Hck kinase, primary screen, biochemical, Z-Lyte FRET, 384-well, Hck-YEEI. Recombinant Hck-YEEI plus Nef, Z-Lyte FRET kinase assay. inhibition, % at 20 µM. hit rate 0.68% among 220,000. AID 463187, 2010;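 active = Hck-Nef kinase inhibition above about 50%, limit read from the data; inactive = inhibition below that limit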;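 also: 0% = DMSO with Hck plus Nef and 100% = Hck alone without Nef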
# Target sequence (P08631 whole entry, looked up): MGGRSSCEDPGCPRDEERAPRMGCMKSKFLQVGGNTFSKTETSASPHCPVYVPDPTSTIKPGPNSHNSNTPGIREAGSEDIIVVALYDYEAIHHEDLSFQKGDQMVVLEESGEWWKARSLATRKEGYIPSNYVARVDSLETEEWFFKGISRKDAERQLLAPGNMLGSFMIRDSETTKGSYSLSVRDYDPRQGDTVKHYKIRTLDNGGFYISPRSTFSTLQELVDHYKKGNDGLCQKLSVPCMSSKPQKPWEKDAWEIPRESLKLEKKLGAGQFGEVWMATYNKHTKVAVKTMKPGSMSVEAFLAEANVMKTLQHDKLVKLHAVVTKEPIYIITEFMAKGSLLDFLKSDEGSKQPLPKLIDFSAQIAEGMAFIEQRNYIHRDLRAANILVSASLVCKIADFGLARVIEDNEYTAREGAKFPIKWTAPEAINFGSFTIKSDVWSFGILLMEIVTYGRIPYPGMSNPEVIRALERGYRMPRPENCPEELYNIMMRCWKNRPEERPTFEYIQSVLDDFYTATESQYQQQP
# Runt-SMMHC FRET: inhibitors of RUNX1 Runt–CBFb-SMMHC binding, primary screen, biochemical, FRET, Cerulean-Runt, Venus-CBFb-SMMHC, uHTS | AID 1434, 2008 | inhibition, % at 20 µM | Cerulean-Runt/Venus-CBFb-SMMHC FRET ratio 530/480, 1 h | hit rate 0.74% among 220,000;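 active = mean inhibition across duplicate retests at 20 µM reaching about 50%, limit read from the data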;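 also: 0% = DMSO wells and 100% = wells with excess untagged CBFb-SMMHC; inhibitors lower the FRET ratio by blocking Runt binding to CBFb-SMMHC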
# p97 inhibitor: inhibitors of human p97 ATPase, primary screen, biochemical; Transitional endoplasmic reticulum ATPase (Homo sapiens), P55072; recombinant p97 ATPase, Kinase-Glo ATP luminescence, 3 h; inhibition, % at 8 µM; hit rate 0.42% among 220,000; in the data active = inhibition above about 15%;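 also: 0% = DMSO vehicle and 100% = wells lacking enzyme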
# RanGTP-Imp inh: inhibitors of RanGTP-importin-beta interaction, primary screen, biochemical, FRET, CFP-Ran, YFP-importin-beta, homogeneous; inhibition, % (test concentration not listed); AID 2216, 2009; Ran GTPase (GTP-bound) - importin-beta complex; hit rate 1.1% among 300,000; cell-free CFP-Ran/YFP-importin-beta FRET ratio;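 active = more than half of the replicate wells show a fall in the fluorescence ratio signal beyond about 16%, limit read from the data, passing the limit was not always enough; inconclusive = exactly half of the replicate wells pass the set limit; inactive = fewer than half of replicates pass the limit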;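 also: 0% = DMSO wells and 100% = Ran loaded with GDP instead of GTP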
# RUNX1 CBFb TR: inhibitors of RUNX1 Runt–CBFb binding, biochemical, TR-FRET. shares compounds with Runt-CBFb FRET. TR-FRET RUNX1 Runt domain-CBFb binding. inhibition, % at 20 µM. hit rate 20% among 480; in the data active = inhibition above about 40%
# * marks the source's active call; other numbers are inactive results; ? = inconclusive; . = no result shown. Hits are enriched below; roughly 2.1% of the tested compounds scored in any of these assays.
SMILES,Tb hexokinase,Runt-CBFb FRET,Hck-Nef inh,Runt-SMMHC FRET,p97 inhibitor,RanGTP-Imp inh,RUNX1 CBFb TR
COCCOC(=O)c1c(N)n(CCCN2CCOCC2)c2nc3ccccc3nc12,-32,51*,31,97*,-1,11,-4
O=C(O)c1ccc(COc2ccccc2Cl)cc1,3,2,2,-5,5,0,.
CNC(=O)/C(C#N)=C/c1c(N(Cc2ccccc2)Cc2ccccc2)nc2c(C)cccn2c1=O,-17,62*,-1,115*,-2,1,-14
Oc1ccc(O)c(Cc2nc3ccccc3[nH]2)c1,8,53*,17,5,7,-1,24
Cn1ccnc1Sc1nc2ccccc2nc1NS(=O)(=O)c1ccccc1,-12,61*,-3,73*,4,?,54*
Cc1cc(C(=O)OC(C(=O)Nc2ccc(C)c(Cl)c2)c2ccccc2)c(C)o1 (configuration not stated),2,65*,0,10,3,-1,-11
CC(=O)CN1Cc2ccccc2/C1=N\C(=O)Nc1ccccc1,3,-1,0,-1,-2,2,.
Cc1ccc(/C=C/C(=O)N2CCN(c3ccc(F)cc3)CC2)o1,7,51*,1,20,1,3,33
O=C1Nc2ccccc2S/C1=C/NCc1ccccc1Cl,-6,59*,29,26,-3,0,14
CN1/C(=C\C(=O)c2cccnc2)Sc2ccccc21,-9,66*,44,51*,-5,10,14
COc1ccc(-n2ncc(C(C)NS(=O)(=O)c3cccs3)c2C)cc1 (configuration not stated),.,.,.,.,.,5,.
CNCc1ccccc1Sc1cc(O)ccc1O,-1,52*,2,44,-2,.,-2
O=C1/C(=C/c2ccncc2)SC(=S)N1Nc1ccccc1,-11,50*,-28,28,-2,9,50*
COC(=O)CC1C(=O)NC2CCCCC2N1C(=O)CCl (configuration not stated),-7,51*,4,-6,4,4,35
CC(OC(=O)CCC(=O)N1CCN(S(=O)(=O)c2ccc3ccccc3c2)CC1)C(=O)NC(N)=O (configuration not stated),.,.,.,.,.,2,.
CCN(C(=O)CCN1C(=O)/C(=C/c2ccccc2)SC1=S)C1CCS(=O)(=O)C1 (configuration not stated),.,.,.,.,.,2,.
CCCn1c(=NC(=O)c2c(-c3c(F)cccc3Cl)noc2C)c(C(=O)OCC)cc2c(=O)n3ccccc3nc21,-14,72*,12,60*,3,1,-79
NC(=S)NNc1c(F)c(F)c(F)c(F)c1F,15,17,-39,5,-5,0,.
COc1ccc(COn2nnc3ccc(S(=O)(=O)N4CCOCC4)cc32)cc1F,.,.,.,.,.,-1,.
COc1ccc(NC(=S)NC(=O)/C=C/c2ccco2)c(OC)c1,.,.,.,.,.,-3,.
CC(=O)N=c1c(C#N)cc2c(=O)n3ccccc3nc2n1CCCOC(C)C,-6,76*,56*,82*,5,102*,38
Cc1c(Cc2ccccc2)c(=O)oc2cc(O)ccc12,-25,66*,139*,128*,6,4,-5
CS(=O)(=O)c1sc2nc(-c3cccs3)cc(-c3ccccc3)c2c1N,-20,54*,0,85*,4,-2,17
CC(C)N(C)Cc1nnnn1CC(=O)NCCc1cccc(C(F)(F)F)c1,.,.,.,.,.,2,.
COC(=O)CSc1nc2[nH]ncc2c(=O)[nH]1,3,1,25,2,8,2,.
SMILES,Tb hexokinase,Runt-CBFb FRET,Hck-Nef inh,Runt-SMMHC FRET,p97 inhibitor,RanGTP-Imp inh,RUNX1 CBFb TR
COc1ccccc1-c1cc(C(=O)N2CCN(S(=O)(=O)c3ccc(C)cc3)CC2)[nH]n1,.,.,.,.,.,0,.
CCN(C(=O)C1CC1)C1CCS(=O)(=O)C1 (configuration not stated),.,.,.,.,.,4,.
Nc1ncnc(Sc2ncccn2)c1[N+](=O)[O-],-19,62*,15,10,2,0,1
NS(=O)(=O)c1ccc(N/C=C\C(=O)c2ccc3ccccc3c2)cc1,-20,50*,8,-62,0,-3,44*
COc1ccc(C2=CC(=O)C=CC2=O)cc1,29,68*,70*,86*,11,0,35
CCOC(=O)c1cc2c(=O)n3ccccc3nc2n(Cc2ccco2)c1=NC(=O)c1cccc(OC)c1,-7,99*,30,86*,7,33*,55*
COc1ccc(N/C=C2/Sc3ccccc3NC2=O)cc1,-8,61*,26,54*,6,1,14
COc1ccc(Cn2c3nc4ccccc4nc3c3c(=O)n(Cc4ccco4)c(C)nc32)cc1,.,52*,.,48,.,.,-29
Cc1ccc(C(=S)N2CCN(Cc3ccccc3)CC2)cc1,2,52*,14,38,3,1,42*
CCCn1c(SCC(=O)Nc2cccc(S(=O)(=O)N(C)C)c2)nc2ccccc2c1=O,-6,-3,18,2,7,?,.
CC1(C)Cc2c(ccc3ccccc23)C(=O)N1,0,0,2,2,-1,-1,.
CN(C)S(=O)(=O)c1ccc(C(=O)Nc2cc3c(cc2C(=O)O)OCCCO3)cc1,.,.,.,.,.,0,.
CCCc1cc(=O)oc2c(C)c(O[C@@H]3O[C@H](CO)[C@@H](O)[C@H](O)[C@H]3O)ccc12,.,.,.,.,.,1,.
COC(=O)c1ccc(C(=O)OC)c(NC(=O)Oc2ccccc2)c1,-14,66*,58*,132*,3,14,36
COc1ccc(C2C3=C(CCCC3=O)Nc3ccc4ncccc4c32)cc1OC (configuration not stated),-5,2,14,7,1,2,.
CCCc1cc(=O)oc2c(CN3CCCC3)c(O)ccc12,-26,54*,93*,122*,0,9,-13
N#Cc1c(-c2ccccc2)[nH]c(=O)[nH]c1=O,-1,0,24,0,-1,-1,.
CCCN1C(=O)C2(OCCO2)c2cc(Cl)ccc21,.,.,.,.,.,1,.
